# Measurements taken from paper PMC7031742 (Journal of Ginseng Research, 2018).
# “And” between values parts separate entries of the source, which are not always exact repeats. Identical values can stand only once. Like-named read-outs stand apart in the source and are kept apart here.
# Columns and labels:
# [1] = Permeability of ginsenoside in Caco-2 cells; format: in vitro ADME; details: human; for Papp A→B at 1 h, 10 μM / Papp B→A at 1 h, 10 μM: Caco-2; for efflux ratio at 1 h, 10 μM: Caco-2, ER (efflux ratio), Caco-2, B to A / A to B
# Method in brief: (§1)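 Caco-2 cells (passage 41–43) grown in DMEM with 20% FBS, 1% nonessential amino acids, 4 mM L-glutamine and penicillin-streptomycin, then cultured 21 days on Transwell inserts. Test compound at 10 μM in HBSS was dosed for apical-to-basal and basal-to-apical transport over 1 h. Samples were quenched in methanol with berberine IS and analysed by LC-MS/MS. Papp = transport rate / (donor concentration × insert area).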
# [2] = Pharmacokinetics of ginsenosides in human plasma after single or repeated; format: in vivo; details: for Accumulation factor: AUC of repeated administration divided by AUC of single administration; for Detection in human plasma samples: after oral ingestion of red ginseng extract, LC-MS/MS; for AUC / Cmax / MRT / Tmax / half-life: male, human, plasma, po, 3 pouches of red ginseng extract; for half-life: t1/2, single dose of red ginseng extract, human plasma
# [3] = cited from earlier work
# [4] = cited from earlier work; remark: listed apart in the source
# Caco-2 cells = test: Permeability of ginsenoside in Caco-2 cells; format: in vitro ADME; details: for ER (efflux ratio): Caco-2, B to A / A to B; for Papp A to B: apical to basal; for Papp A to B / Papp B to A: 10 μM, 1 h; for Papp B to A: basal to apical
# Method in brief: as §1
SMILES,"Papp A→B at 1 h, 10 μM [1]","Papp B→A at 1 h, 10 μM [1]","efflux ratio at 1 h, 10 μM [1]",Accumulation factor [2],Detection in human plasma samples [2],AUC [2],Cmax [2],MRT [2],Tmax [2],half-life [2],Stability over the enzymatic and alkaline hydrolysis [3],Bioavailability ([4]; ref Odani et al. [10]),Bioavailability ([4]; ref Xu et al. [11]),ER (efflux ratio) (Caco-2 cells),Papp A to B (Caco-2 cells),Papp B to A (Caco-2 cells)
CC(C)=CCC[C@](C)(O[C@@H]1O[C@H](CO[C@@H]2O[C@H](CO)[C@@H](O)[C@H](O)[C@H]2O)[C@@H](O)[C@H](O)[C@H]1O)[C@H]1CC[C@]2(C)[C@@H]1[C@H](O)C[C@@H]1[C@@]3(C)CC[C@H](O[C@@H]4O[C@H](CO)[C@@H](O)[C@H](O)[C@H]4O[C@@H]4O[C@H](CO)[C@@H](O)[C@H](O)[C@H]4O)C(C)(C)[C@@H]3CC[C@]12C [Rb1],0.27 ± 0.03 ×10⁻⁶ cm/s,0.3 ± 0.08 ×10⁻⁶ cm/s,< 2,4.5–6.7 and 4.55,detected,82.7 ± 26.3 ng·h/mL,2.19 ± 0.73 ng/mL,26.8 ± 1.59 h,3.53 ± 1.25 h,35 ± 8.46 h,stable,0.1%,4.3%,–,–,–
CC(C)=CCC[C@](C)(O[C@@H]1O[C@H](CO[C@@H]2OC[C@H](O)[C@H](O)[C@H]2O)[C@@H](O)[C@H](O)[C@H]1O)[C@H]1CC[C@]2(C)[C@@H]1[C@H](O)C[C@@H]1[C@@]3(C)CC[C@H](O[C@@H]4O[C@H](CO)[C@@H](O)[C@H](O)[C@H]4O[C@@H]4O[C@H](CO)[C@@H](O)[C@H](O)[C@H]4O)C(C)(C)[C@@H]3CC[C@]12C [Rb2],0.28 ± 0.02 ×10⁻⁶ cm/s,0.24 ± 0.05 ×10⁻⁶ cm/s,–,4.5–6.7 and 6.73,detected,47.1 ± 16.4 ng·h/mL,1.26 ± 0.39 ng/mL,26.8 ± 1.74 h,3.87 ± 2.47 h,38.2 ± 20.3 h,stable,–,–,–,–,–
CC(C)=CCC[C@](C)(O)[C@H]1CC[C@]2(C)[C@@H]1[C@H](O)C[C@@H]1[C@@]3(C)CC[C@H](O)C(C)(C)[C@@H]3[C@@H](O[C@@H]3O[C@H](CO)[C@@H](O)[C@H](O)[C@H]3O)C[C@]12C [Rh1],–,–,–,–,could not be found,–,–,–,–,–,–,–,–,6.27,0.22 ± 0.04 ☓10^−6 cm/s,1.35 ± 0.14 ☓10^−6 cm/s

# Continued, in another order:
"Papp A→B at 1 h, 10 μM [1]","Papp B→A at 1 h, 10 μM [1]","efflux ratio at 1 h, 10 μM [1]",Accumulation factor [2],Detection in human plasma samples [2],AUC [2],Cmax [2],MRT [2],Tmax [2],half-life [2],SMILES,Stability over the enzymatic and alkaline hydrolysis [3],Bioavailability ([4]; ref Odani et al. [10]),Bioavailability ([4]; ref Xu et al. [11]),ER (efflux ratio) (Caco-2 cells),Papp A to B (Caco-2 cells),Papp B to A (Caco-2 cells)
0.28 ± 0.09 ×10⁻⁶ cm/s,0.33 ± 0.06 ×10⁻⁶ cm/s,< 2,4.5–6.7 and 5.44,detected,59.4 ± 22.9 ng·h/mL,1.5 ± 0.63 ng/mL,27.4 ± 2.34 h,3.68 ± 1.7 h,35.6 ± 14.8 h,CC(C)=CCC[C@](C)(O[C@@H]1O[C@H](CO[C@@H]2O[C@@H](CO)[C@H](O)[C@H]2O)[C@@H](O)[C@H](O)[C@H]1O)[C@H]1CC[C@]2(C)[C@@H]1[C@H](O)C[C@@H]1[C@@]3(C)CC[C@H](O[C@@H]4O[C@H](CO)[C@@H](O)[C@H](O)[C@H]4O[C@@H]4O[C@H](CO)[C@@H](O)[C@H](O)[C@H]4O)C(C)(C)[C@@H]3CC[C@]12C [Rc],stable,–,–,–,–,–
0.22 ± 0.02 ×10⁻⁶ cm/s,0.31 ± 0.04 ×10⁻⁶ cm/s,< 2,4.5–6.7 and 4.49,detected,22.6 ± 18.3 ng·h/mL,0.7 ± 0.46 ng/mL,24.7 ± 2.23 h,4.87 ± 1.92 h,24 ± 15.3 h,CC(C)=CCC[C@](C)(O[C@@H]1O[C@H](CO)[C@@H](O)[C@H](O)[C@H]1O)[C@H]1CC[C@]2(C)[C@@H]1[C@H](O)C[C@@H]1[C@@]3(C)CC[C@H](O[C@@H]4O[C@H](CO)[C@@H](O)[C@H](O)[C@H]4O[C@@H]4O[C@H](CO)[C@@H](O)[C@H](O)[C@H]4O)C(C)(C)[C@@H]3CC[C@]12C [Rd],stable,–,–,–,–,–
–,–,–,–,could not be found,–,–,–,–,–,CC(C)=CCC[C@](C)(O[C@@H]1O[C@H](CO)[C@@H](O)[C@H](O)[C@H]1O)[C@H]1CC[C@]2(C)[C@@H]1[C@H](O)C[C@@H]1[C@@]3(C)CC[C@H](O)C(C)(C)[C@@H]3[C@@H](O[C@@H]3O[C@H](CO)[C@@H](O)[C@H](O)[C@H]3O)C[C@]12C [Rg1],–,2%,18.4%,–,–,–
–,–,–,–,absence,–,–,–,–,–,CC(C)=CCC[C@](C)(O)[C@H]1CC[C@]2(C)[C@@H]1[C@H](O)C[C@@H]1[C@@]3(C)CC[C@H](O[C@@H]4O[C@H](CO)[C@@H](O)[C@H](O)[C@H]4O[C@@H]4O[C@H](CO)[C@@H](O)[C@H](O)[C@H]4O)C(C)(C)[C@@H]3CC[C@]12C [Rg3],–,–,–,2.97,0.05 ± 0.01 ☓10^−6 cm/s,0.14 ± 0.06 ☓10^−6 cm/s
